Only some compounds are listed: those with a hit (about 2.4% of all), similar ones and a draw of the others.
S1P4 antag = antagonists of human S1P4 receptor | O95977 | AID 1510 | hit rate 0.26% among 220,000 | S1P4-expressing cells, antagonist mode, reporter read-out | inhibition, % at 4.98 µM; in the data active means inhibition above about 29%;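 further: 0% = wells stimulated with agonist and 100% = vehicle wells without agonist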
S1P4 ag = activates the human S1P4 receptor. AID 1509. hit rate 0.35% among 220,000. activation, % at 4.98 µM. S1P4-expressing cell line, agonist reporter assay. O95977; in the data active means activation above about 11%;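 further: 0% = DMSO vehicle and 100% = reference agonist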
NPY-Y1 PAM-ag = potentiators or agonists of human neuropeptide Y receptor Y1. NPY-Y1 expressing cells, potentiator/agonist activation. activation, % at 3.6 µM. hit rate 0.37% among 220,000; in the data active means activation above about 33%, passing the limit was not always enough;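 further: cells stimulated with NPY at EC10 then isoproterenol at EC100; 0% = low agonist plus stimulus and 100% = saturating agonist plus stimulus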
NPY Y1 blocker = antagonists of human neuropeptide Y receptor Y1. HEK293-CNG Y1 cells, membrane potential fluorescence; NPY at EC95, then isoproterenol. hit rate 1% among 200,000. AID 1040. P25929. inhibition, % at 3.6 µM;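 active means inhibition above the campaign mean inhibition of all tested compounds plus 3 SD, cut at about 20% in these data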;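 further: 0% = DMSO wells given NPY plus isoproterenol and 100% = isoproterenol alone without NPY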
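Assay system: HEK293 cells with Y1 receptor plus CNG channel | Probe or stimulus: NPY (25 nM), isoproterenol (1 µM), Ro 20-1724 (25 µM) | Timing: Compound incubation 1 h at room temperature, readout 45 min post-stimulation | Measured by: Membrane-potential fluorescent dye readout | Benchmarks: High control isoproterenol alone, low control NPY with isoproterenol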
NPY Y2 blocker = antagonists of human neuropeptide Y receptor Y2; hit rate 0.99% among 140,000; AID 793; P49146; inhibition, % at 2.7 µM; NPY-Y2 expressing cells, antagonist mode; in the data active means inhibition above about 17%;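 further: 0% = vehicle with agonist challenge and 100% = reference antagonist with challenge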
Target sequence (P49146 whole entry, looked up): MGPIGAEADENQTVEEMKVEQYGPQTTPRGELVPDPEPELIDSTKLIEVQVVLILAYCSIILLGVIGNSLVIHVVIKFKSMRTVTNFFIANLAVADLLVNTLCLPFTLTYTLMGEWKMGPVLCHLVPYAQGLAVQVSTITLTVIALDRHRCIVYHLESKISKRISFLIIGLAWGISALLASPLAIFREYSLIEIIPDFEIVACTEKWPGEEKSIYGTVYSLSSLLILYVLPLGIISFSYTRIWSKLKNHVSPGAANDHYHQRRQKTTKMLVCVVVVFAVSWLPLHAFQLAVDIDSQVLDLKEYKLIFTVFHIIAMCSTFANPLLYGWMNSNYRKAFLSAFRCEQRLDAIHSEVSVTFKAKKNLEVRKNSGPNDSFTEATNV
NPY-Y2 PAM-ag = potentiators or agonists of human neuropeptide Y receptor Y2. P49146. cells expressing NPY-Y2, potentiator/agonist read-out. activation, % at 3.6 µM. hit rate 0.45% among 220,000. AID 1359; in the data active means activation above about 27%;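 further: cells stimulated with NPY near EC25 plus isoproterenol at EC100; 0% = vehicle plus submaximal agonist and 100% = vehicle plus saturating agonist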
S1P4 ag conf = human S1P4 agonism, confirmation; shares compounds with S1P4 ag; S1P4 agonist cell-based reporter assay; activation, % at 4.98 µM; hit rate 7% among 740; AID 1523; in the data active means activation above about 12%;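 further: 0% = vehicle and 100% = full reference agonist response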
S1P1 agonist = counter-screen for S1P4 agonists: agonists of human S1P1. S1P1 agonist cell-based assay, activation. AID 1563. hit rate 4% among 740. shares compounds with S1P4 ag. activation, % at 4.98 µM; in the data active means activation above about 21%;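 further: 0% = vehicle wells and 100% = reference agonist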
Starred values were filed as active, the others as inactive; . = no result shown.

SMILES	S1P4 antag	S1P4 ag	NPY-Y1 PAM-ag	NPY Y1 blocker	NPY Y2 blocker	NPY-Y2 PAM-ag	S1P4 ag conf	S1P1 agonist
c1ccc2c(c1)N1CCN=C1N2CCN1CCCCC1	-20.3	-0.5	-12.2	-1.9	5.2	-17.4	.	.
FC(F)(F)c1ccc(NC2=NCCC2)cc1	-11.1	0.6	-7.5	-5.1	.	2.1	.	.
O=C(/C=C/c1ccco1)Nc1ccccc1N1CCOCC1	-23.1	20.2*	-0.6	-4.2	2.2	12.3	-1.3	-3.8
O=C1C=C(NCc2ccccc2)C2(CCCCC2)O1	-25.9	3.4	26.6	2.3	3.5	7.7	.	.
Cc1[nH]nc2c1C(c1cnn(C)c1)C(C#N)=C(N)O2 (configuration not stated)	8.3	1.0	-4.0	4.5	.	-8.3	.	.
NS(=O)(=O)c1ccc(N/N=C/c2cn(-c3ccccc3)nc2-c2cccs2)c([N+](=O)[O-])c1	1.0	37.5*	14.3	-4.0	.	-2.4	-2.5	-6.4
NNC(=O)c1ccc(Oc2cc(Cl)cc(Cl)c2)o1	-6.1	0.1	11.8	.	.	-5.5	.	.
O=C(NCC(c1ccco1)N1CCN(c2ccccc2)CC1)OCc1ccccc1 (configuration not stated)	7.0	0.4	-28.4	15.8	12.3	-17.6	.	.
Oc1cccc(/C=N/Nc2cc(N3CCOCC3)nc(N3CCOCC3)n2)c1	1.8	13.2*	-25.7	-1.0	0.3	4.0	-1.8	-7.7
O=C(CSc1nc2ccccc2c(=O)n1Cc1ccco1)c1ccccc1	-5.5	-0.6	-10.8	7.7	6.5	8.3	.	.
O=Cc1[nH]c2ccccc2c1N(C(=O)CCl)c1ccc([N+](=O)[O-])cc1	-7.7	-0.1	36.7	.	.	32.1	.	.
COc1ccc(C(=O)NCC(=O)OCC(=O)Nc2c(C)n(C)n(-c3ccccc3)c2=O)cc1	-7.0	103.9*	11.4	2.7	4.9	7.1	-2.2	-6.9
O=C(COC(=O)CSc1cccc2cccc(Cl)c12)Nc1ncc(C(F)(F)F)cc1Cl	-4.8	-1.0	-44.2	1.6	13.8	-20.9	.	.
CCCOc1ccccc1C1C(C(=O)OC)=CN(C(C)C)C=C1C(=O)OC	-8.2	18.0*	-17.8	-1.1	0.6	-2.2	2.8	4.9
Cc1ccc(OCC(=O)N/N=C/c2ccc3c(c2)OCO3)cc1C	12.9	12.0*	-8.8	4.9	.	-13.9	-2.4	1.1
c1ccc2c(c1)N1CCCN=C1N2CCN1CCCCC1	6.0	17.6*	-5.5	7.0	.	-7.2	-1.6	5.5
Cc1ccc(NC(=O)CSc2nnc(CNC(=O)c3cccs3)o2)cc1	-4.2	0.5	2.8	3.4	.	7.2	.	.
O=C(NCc1ccccc1)N[C@@H](Cc1c[nH]c2ccccc12)C(=O)O	6.7	14.2*	-9.8	5.7	2.4	-0.1	-1.2	0.4
CCOC(=O)c1cnn2c1[nH]c(=O)c1ccccc12	0.4	254.7*	-15.7	-8.2	1.6	-18.7	-2.6	11.8
O=C(CCN1C(=O)c2ccccc2C1=O)NC1=NCCS1	-13.0	24.6*	-12.3	-3.2	-1.0	10.1	-1.9	-5.9
C=CCn1c(SCC(=O)Nc2cccnc2Cl)nnc1-c1ccc(C(C)(C)C)cc1	-22.8	1.9	16.6	-4.4	2.0	-4.9	.	.
Cc1nn(-c2ccccc2)c(N2CCCC2)c1/C=N/NC(=O)c1cc(-c2ccccn2)nc2ccccc12	-8.8	1.1	-20.8	7.3	3.4	-8.0	.	.
N#Cc1cc2c(=O)n3ccccc3nc2n(-c2ccccc2Cl)c1=O	-52.0	28.3*	-9.2	-1.7	.	4.2	15.6*	29.2*
O=C(Nc1cccc(-c2cn3ccccc3n2)c1)C1CC1	4.2	0.6	1.9	-0.3	2.5	9.9	.	.
FC(F)(F)c1ccc(Cl)c(NC(=S)N/N=C/c2ccccc2Cl)c1	-6.3	2.6	-19.0	.	.	-7.5	.	.
CCOc1ccc(Oc2c(/C=N/NC(=O)COc3ccccc3OC)c(C)nn2-c2ccccc2)cc1	-10.1	22.1*	-14.7	30.3*	26.2*	-17.5	-2.5	-3.2
Cc1ccc(C(c2nnnn2CCc2ccccc2)N2CCC(C)CC2)cc1 (configuration not stated)	13.8	0.1	-6.5	1.6	10.0	8.8	.	.

Source: PubChem BioAssay
